Screening data deposited in PubChem by several laboratories.
This is a sample that favours compounds with a hit; in the whole collection about 2.4% have one here.
T cruzi repl: blocks replication of Trypanosoma cruzi | T. cruzi beta-gal in NIH3T3, luminescence, 90 h | inhibition, % (test concentration not listed) | 300,000 tested, 1.4% active;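 active = mean inhibition across valid replicates above about 55%, limit read from the data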;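 also: signal also drops with host cell toxicity which is not excluded here; higher percent means less beta-gal luminescence so fewer parasites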
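System: NIH/3T3 fibroblasts plus reporter T. cruzi. Medium: DMEM plus 2% FBS. Probe or stimulus: 5000 reporter trypomastigotes per well. Compound: single 50 nL compound addition per well in DMSO. Incubation: co-culture of at least 90 h after 3 h attachment. Detection: GalScreen β-gal luminescence, detergent lysis, 60 min. Evaluation: parasite load inhibition, %.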
PP5 inh: PP5 (human) phosphatase inhibition | purified PP5c, OMFP substrate fluorescence | AID 1987 | 320,000 tested, 0.18% active | inhibition, % at 6.7 µM;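 active = inhibition above the campaign's mean inhibition across all tested compounds plus 3 SD, cut at about 9.5% in these data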
Target sequence (P53041 whole entry, looked up): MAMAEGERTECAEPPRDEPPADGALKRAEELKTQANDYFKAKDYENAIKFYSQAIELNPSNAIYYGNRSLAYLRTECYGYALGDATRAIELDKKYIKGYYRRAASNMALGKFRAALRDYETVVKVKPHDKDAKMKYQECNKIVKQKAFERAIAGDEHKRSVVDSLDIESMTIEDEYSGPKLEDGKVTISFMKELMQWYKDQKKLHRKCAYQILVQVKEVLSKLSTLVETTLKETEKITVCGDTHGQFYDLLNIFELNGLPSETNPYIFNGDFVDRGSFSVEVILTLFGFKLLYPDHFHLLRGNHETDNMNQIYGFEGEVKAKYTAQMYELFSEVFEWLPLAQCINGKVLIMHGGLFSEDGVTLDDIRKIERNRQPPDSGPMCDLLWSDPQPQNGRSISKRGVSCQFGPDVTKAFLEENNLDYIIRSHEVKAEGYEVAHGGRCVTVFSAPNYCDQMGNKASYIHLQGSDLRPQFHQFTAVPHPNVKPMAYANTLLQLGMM
JMJD2C inh: human JMJD2C demethylase inhibition; Q9H3R0; AID 2099; 330,000 tested, 0.069% active; GST-JMJD2C(1-420) H3K9me3 demethylation, DELFIA europium; inhibition, % at 2.35 µM;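 active = more than half of a compound's replicate wells show inhibition beyond 50%, single wells judged on their own value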;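 also: signal counts dimethyl H3K9 product captured on neutravidin plate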
CTSL1 counter: counter-screen for PFM18AAP inhibitors: inhibitors of F. hepatica cathepsin L1. AID 1906. inhibition, % at 5.96 µM. 300,000 tested, 0.49% active. recombinant F. hepatica cathepsin L1, Z-Leu-Arg-MCA fluorescence;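 active = inhibition above the mean of all tested compounds plus 3 SD, set per screening campaign, cut at about 17% in these data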
p-CIP stab down: lowers stability of the mouse p/CIP coactivator protein; F442A p/CIP-EGFP cells, EGFP fluorescence, 16 h; 290,000 tested, 0.01% active; decrease of EGFP signal, % at 10 µM; Q05BA5;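 active = EGFP signal decrease of at least 30% at 10 µM or well 3 SD below plate mean, unless failing retest; inactive = the rest, including hits failing retest or dose response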
Cardio protect: modulators protecting cardiomyocytes from myocardial damage. H9c2 cardiomyocytes, H2O2 injury protection, ATPLite, 2 h. 360,000 tested, 0.63% active. protection from H2O2 cell death, % at 20 µM;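 active = compounds giving at least 50% protection of heart cells from peroxide-induced death in the single-dose screen, raw or plate-pattern-corrected value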
Numbers stand for hits; - = inactive; ? = inconclusive; . = not tested or not shown.

SMILES	T cruzi repl	PP5 inh	JMJD2C inh	CTSL1 counter	p-CIP stab down	Cardio protect
Clc1ccc(C2=NN(c3ccccc3)C(c3ccco3)C2)cc1 (stereo not drawn)	-	-	-	-	-	-
O=C(/C=C/c1ccco1)NC(=S)Nc1ccccc1N1CCCC1	-	-	-	-	-	-
O=C(CN1C(=O)c2cccc([N+](=O)[O-])c2C1=O)N1CCN(S(=O)(=O)c2ccccc2)CC1	.	-	-	.	.	-
O=C(Nc1nc(-c2ccco2)c(-c2ccco2)s1)c1c(F)cccc1Cl	.	-	-	.	.	-
O=[N+]([O-])c1ccc2nc(-[n+]3c(-c4ccccc4)cc(-c4ccccc4)cc3-c3ccccc3)[nH]c2c1	57.6	-	-	-	-	-
O=C1N=c2ccccc2=C1c1sc(Nc2cccc(O)c2)nc1O	-	-	-	-	-	54
CC(=O)Nc1ccc(S(=O)(=O)NCCC(=O)OC(C)C(=O)NC2(C#N)CCCCC2)cc1 (stereo not drawn)	.	-	.	.	.	-
O=C(Nc1cnn(C23CC4CC(CC(C4)C2)C3)c1)c1cc(-c2ccccc2)on1	60.8	-	-	-	-	-
CC(C)(C)c1ccc(/C=C/C(=O)c2ccc(NC3=NCCCS3)cc2)cc1	57.5	-	-	-	-	-
O=C(CN1CCCCC1)Nc1nc(-c2ccc(F)c(F)c2)cs1	-	-	-	-	-	55
CC(C)[C@H](NC(=O)N1c2ccccc2NC(=O)[C@@H]1C(C)C)C(=O)N1CCC(C(=O)O)CC1	-	-	-	-	-	-
NC(=O)c1ccc(Nc2nnc(-c3ccc(O)cc3)c3ccccc23)cc1	-	-	-	-	-	59.1
COc1ccc(CN2CCN(C(=O)C3CCC(CNS(=O)(=O)c4ccccc4)CC3)CC2)c(OC)c1OC (stereo not drawn)	58.3	-	-	-	-	-
O=NNc1nc2ccccc2n1Cc1ccccc1	?	-	-	-	-	72
CCN(CCCCCN(C)C)Cc1cc2ccccc2o1	55	-	-	-	-	-
O=C(Nc1ccc(C(=O)O)cc1)/C(=C\C=C\c1ccccc1)NC(=O)c1ccccc1Cl	-	-	-	-	-	-
CC(=O)NC(c1cc(Cl)c2cccnc2c1O)C1CC1 (stereo not drawn)	.	-	-	.	.	60
CCc1sc(C(=O)N2CCCN(C)CC2)cc1Br	-	-	-	-	-	-
Cc1ccc(C(=O)Nc2ccccc2-c2ccccc2)cc1S(=O)(=O)Nc1cccc(C)c1C	62	-	-	-	-	-
CCCOc1ccc(CNC(=S)N/N=C/c2ccc([N+](=O)[O-])cc2)cc1	61	-	-	-	-	-
COc1ccccc1/C=C/C(=O)OCC(=O)N1c2ccccc2CC1C (stereo not drawn)	.	-	-	.	.	-
O=C(CCc1nc2ccccc2c(=O)[nH]1)Nc1cccc(S(=O)(=O)N2CCOCC2)c1	-	-	-	-	.	-
CCc1nnc(SCC(=O)Nc2ccc3ccccc3c2)n1N	.	.	-	.	.	-
CCOC(=O)Cn1c(=NC(=O)C2COc3ccccc3O2)sc2cc(S(N)(=O)=O)ccc21 (stereo not drawn)	-	-	-	-	-	-
Cc1ccc(S(=O)(=O)Nc2cccc3cccnc23)cc1	-	-	-	-	-	-
SMILES	T cruzi repl	PP5 inh	JMJD2C inh	CTSL1 counter	p-CIP stab down	Cardio protect
CCOC(=O)C1CCCN(C(=O)c2cc3c(OC)c(OC)c(OC)cc3[nH]2)C1 (stereo not drawn)	-	-	-	-	-	-
N#Cc1c2c(c(NCc3ccco3)n3c1nc1ccccc13)CCC2	.	-	-	-	-	-
COc1ccc(Cn2c(-c3ccc(OC)cc3)nc3ccccc32)cc1	-	-	-	-	-	-
CNc1oc(C)nc1S(=O)(=O)c1ccc(C)cc1	-	-	-	-	-	-
CS(=O)(=O)N(CC(=O)Nc1ccc(CC#N)cc1)c1ccc(C23CC4CC(CC(C4)C2)C3)cc1	70	-	-	-	-	-
O=C(COc1ccccc1/C=C\c1[nH]c(=O)[nH]c(=O)c1[N+](=O)[O-])Nc1ccccc1	55.4	-	-	-	-	-
COc1ccccc1/C=C/C=C1\Oc2c(ccc(O)c2CN(C)C)C1=O	-	-	-	-	-	-
CCOc1ccc(S(=O)(=O)N(C)CCO)cc1-c1nc2c(C(C)(C)C)nn(C)c2c(=O)[nH]1	-	-	-	-	-	56
O=C1C=C(Nc2ccccc2)c2ccccc2C1=O	-	.	-	.	-	-
N=c1c(C(=O)NCc2ccc(F)cc2)cc2c(=O)n3ccccc3nc2n1Cc1cccnc1	69.8	-	-	-	-	-
O=C(OCC(=O)c1c[nH]c2ccccc12)c1ccc([N+](=O)[O-])s1	61	-	-	-	-	-
COc1cccc(NC(=O)CN(C)C(=O)c2ccccc2OCC(=O)Nc2cccc(C(F)(F)F)c2)c1	-	-	-	-	.	-
CCC1CN(C(=O)N2CCC(C(=O)NCc3cccc(OC)c3OC)CC2)c2cc(C)ccc2O1 (stereo not drawn)	-	-	-	-	-	-
CC(=O)N1CCN(CC(=O)Nc2ccccc2Sc2ccc(Cl)cc2)CC1	-	-	-	-	-	-
CC(C)N(Cc1nc(-c2ccc(Cl)cc2)no1)C(=O)CN(C)S(=O)(=O)c1ccc(Cl)cc1	56	-	-	-	-	-
Cc1ccc2nc(-c3ccncc3)c(NC3CCCCC3)n2c1	60.3	-	-	-	-	-
Cc1ncc(CO)c(/C=N/NC(=O)c2ccc(Br)cc2)c1O	-	-	-	-	-	.
O=C(CCCSc1nc2sc3c(c2c(=O)[nH]1)CCC3)NCCCO	-	-	?	-	-	57.9
Brc1ccc(-c2ccc(/C=N/Nc3nc(N4CCOCC4)nc(N4CCOCC4)n3)o2)cc1	-	-	-	-	-	95
COCOCCn1cc(CN2CCS(=O)(=O)N(Cc3ccc(-c4ccc(OC)c(OC)c4)cc3)C(CC(C)C)C2=O)nn1 (stereo not drawn)	.	.	.	.	.	-
O=Cc1ccc(F)c([B-](F)(F)F)c1	.	.	.	.	.	-
CCCC1CC(C(=O)NC(C(C)Cl)C2OC(SC)C(O)C(O)C2O)N(C)C1 (stereo not drawn)	-	-	-	-	-	-
CCOC(=O)CSc1nnc(CSc2nc3sc4c(c3c(=O)[nH]2)CCC4)n1-c1ccccc1	-	-	-	-	-	-
N#C/C(C(=O)Nc1ccc(Cl)cc1)=C(/S)Nc1ccccc1	79	-	-	-	-	-
NS(=O)(=O)c1ccc(N=Nc2ccc(O)c3ncccc23)cc1	66	-	-	-	-	-
SMILES	T cruzi repl	PP5 inh	JMJD2C inh	CTSL1 counter	p-CIP stab down	Cardio protect
Clc1ccc(-c2nnnn2-c2ccc(Cl)cc2)cc1	-	-	-	-	-	-
COCc1c(Br)c(C)nc(OCC(=O)N/N=C/c2cc(C)n(-c3ccc([N+](=O)[O-])cc3)c2C)c1C#N	63.5	-	-	-	-	-
CCCCn1c(NC(=O)c2ccccc2)nc2ccccc21	55.6	-	-	-	-	81.2
Fc1ccc(NC(=S)Nc2ccc3nccnc3c2)cc1	-	-	-	-	-	62.4
Cc1ccc2nc(-c3ccncc3)c(NC3CCCC3)n2c1	76.6	-	-	-	-	-
CC(C)(C)C1CCC(OCC(O)CN2CCN(Cc3ccccc3)CC2)CC1 (stereo not drawn)	57	-	-	-	-	-
O=C(CN1CC(=O)Oc2ccccc21)OCC(=O)c1ccc(Br)cc1	-	-	-	-	.	57
CN(C)CCCN(C(=O)c1ccco1)c1nc(-c2ccc(Cl)cc2)cs1	56.5	-	-	-	-	-
